Experimental data published in PMC7415440 (Drug Design, Development and Therapy, 2020).

Experiments:
Multiple ascending dose = assay type: in vivo, human
Outline: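 Seven 1 h iv saline infusions every 12 h. Plasma sampled to 12 h after the first dose, predose at 60 and 72 h, then to 96 h; urine collected in 4–12 h intervals after the first and last doses. HPLC-MS/MS with deuterated internal standard; plasma range 10–30,000 ng/mL, urine 50–150,000 ng/mL. Noncompartmental analysis on actual sampling times; AUCτ by trapezoidal rule; CLR as Ae/AUClast.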

[1] = MAD study safety and tolerability assessment; assay type: in vivo, human; settings: for Number of Subjects with AEs (%) / Number of Subjects with Drug Related AEs (% total): 6 subjects
Outline: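 Double-blind, placebo-controlled trial in healthy Korean males (active:placebo 6:2 per group), infused iv in normal saline over 1 h every 12 h, seven doses over 3.5 days, at 150, 300 or 450 mg. Subjects were in-house days 1–5, with follow-up 8 days after the last dose. Monitoring covered vital signs, 12-lead ECG, clinical labs, physical exams and AEs, with intensity and relationship to drug recorded.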

[2] = multiple iv 150 mg over 1 h every 12 h x7, n=6, mean (SD)
[3] = multiple iv 300 mg over 1 h every 12 h x7, n=6, mean (SD)
[4] = multiple iv 450 mg over 1 h every 12 h x7, n=6, mean (SD)
[5] = multiple iv, all doses 150-450 mg, Total n=18, mean (SD)
[6] = multiple iv doses, n=24, number of subjects [cases]

## CCOc1cc(CN2CCOCC2)cc2[nH]c(=O)c3c(c12)NCCC3.Cl.Cl.O.O [JPI-289]
Multiple ascending dose; [2]
  AUCτ,1st dose: 4766.06 (878.28) ng·h/mL
  AUCτ,ss: 7696.21 (1157.59) ng·h/mL
  Ae,1st dose: 3.98 (1.21) mg
  Ae,last dose: 5.48 (1.64) mg
  CLR,1st dose: 0.84 (0.21) L/h
  CLR,last dose: 0.73 (0.24) L/h
  CLss: 19.91 (3.37) L/h
  Cav,ss: 641.35 (96.47) ng/mL
  Cmax,1st dose: 1728.17 (353.61) ng/mL
  Cmax,ss: 2023.47 (460.41) ng/mL
  Observed AI (accumulation index): 1.64 (0.21)
  Vd,ss: 112.20 (31.78) L
  Vz: 85.65 (17.01) L
  t1/2,eff: 1.88 (0.13) L
  t1/2z: 2.44 h
Multiple ascending dose; [3]
  AUCτ,1st dose: 14,809.79 (2793.29) ng·h/mL
  AUCτ,ss: 22,608.80 (5198.68) ng·h/mL
  Ae,1st dose: 11.74 (3.77) mg
  Ae,last dose: 13.87 (5.36) mg
  CLR,1st dose: 0.80 (0.25) L/h
  CLR,last dose: 0.61 (0.14) L/h
  CLss: 13.95 (3.63) L/h
  Cav,ss: 1884.07 (433.23) ng/mL
  Cmax,1st dose: 4747.25 (798.21) ng/mL
  Cmax,ss: 5658.20 (804.71) ng/mL
  Observed AI (accumulation index): 1.52 (0.22)
  Vd,ss: 74.92 (11.18) L
  Vz: 67.95 (11.04) L
  t1/2,eff: 2.46 (0.67) L
  t1/2z: 2.74 h
Multiple ascending dose; [4]
  AUCτ,1st dose: 28,278.07 (6412.76) ng·h/mL
  AUCτ,ss: 50,840.74 (19,417.91) ng·h/mL
  Ae,1st dose: 25.66 (5.03) mg
  Ae,last dose: 40.71 (20.87) mg
  CLR,1st dose: 0.92 (0.16) L/h
  CLR,last dose: 0.77 (0.22) L/h
  CLss: 9.78 (3.11) L/h
  Cav,ss: 4236.73 (1618.16) ng/mL
  Cmax,1st dose: 8070.98 (1320.10) ng/mL
  Cmax,ss: 11,921.28 (1655.56) ng/mL
  Observed AI (accumulation index): 1.76 (0.28)
  Vd,ss: 72.06 (8.72) L
  Vz: 63.02 (8.23) L
  t1/2,eff: 3.05 (0.97) L
  t1/2z: 3.5 h
Multiple ascending dose; [5]
  AUCτ,1st dose: 15,951.31 (10,623.66) ng·h/mL
  AUCτ,ss: 27,048.58 (21,404.87) ng·h/mL
  Ae,1st dose: 13.79 (9.86) mg
  Ae,last dose: 20.02 (19.40) mg
  CLR,1st dose: 0.85 (0.20) L/h
  CLR,last dose: 0.70 (0.21) L/h
  CLss: 14.54 (5.33) L/h
  Cav,ss: 2254.05 (1783.74) ng/mL
  Cmax,1st dose: 4848.80 (2800.32) ng/mL
  Cmax,ss: 6534.32 (4330.54) ng/mL
  Observed AI (accumulation index): 1.64 (0.24)
  Vd,ss: 86.39 (26.65) L
  Vz: 72.21 (15.52) L
  t1/2,eff: 2.46 (0.81) L
  t1/2z: 2.89 h
[1]; MAD
  intensity of AEs: mild in intensity
[1]; MAD, dose range 150–450 mg
  tolerability: well tolerated
[1]; MAD, in seven subjects
  total number of AEs: 12
[1]; multiple iv doses 150 mg
  Number of Subjects with AEs (%): 0 (0.0)
  Number of Subjects with Drug Related AEs (% total): 0 (0.0)
[1]; multiple iv doses 300 mg
  Number of Subjects with AEs (%): 1 (16.7)
  Number of Subjects with Drug Related AEs (% total): 1 (16.7)
[1]; multiple iv doses 450 mg
  Number of Subjects with AEs (%): 5 (83.3)
  Number of Subjects with Drug Related AEs (% total): 4 (66.7)
[1]; [6]
  Abdominal discomfort, Drug-Related: 0 [0]
  Abdominal discomfort, Not Related: 1 [1]
  Abdominal discomfort, Total: 1 [1]
  Bilirubin total increased, Drug-Related: 1 [1]
  Bilirubin total increased, Not Related: 0 [0]
  Bilirubin total increased, Total: 1 [1]
  Diarrhea, Drug-Related: 0 [0]
  Diarrhea, Not Related: 1 [1]
  Diarrhea, Total: 1 [1]
  Dizziness, Drug-Related: 2 [2]
  Dizziness, Not Related: 0 [0]
  Dizziness, Total: 2 [2]
  Fever, Drug-Related: 1 [1]
  Fever, Not Related: 0 [0]
  Fever, Total: 1 [1]
  Headache, Drug-Related: 2 [2]
  Headache, Not Related: 0 [0]
  Headache, Total: 2 [2]
  Heart rate increased, Drug-Related: 0 [0]
  Heart rate increased, Not Related: 0 [0]
  Heart rate increased, Total: 0 [0]
  Sinus tachycardia, Drug-Related: 1 [1]
  Sinus tachycardia, Not Related: 0 [0]
  Sinus tachycardia, Total: 1 [1]
  Stomatitis, Drug-Related: 1 [1]
  Stomatitis, Not Related: 0 [0]
  Stomatitis, Total: 1 [1]
  Urticaria, Drug-Related: 2 [2]
  Urticaria, Not Related: 0 [0]
  Urticaria, Total: 2 [2]
